Results from paper PMC4180501 (Biochimica et biophysica acta, 2012).
Substitutions are numbered along the chain they refer to. Where two headings read alike, the source gives them in different places.

Key:
[1] = molecular target: T1, GK-WT (Homo sapiens, UniProt P35557); assay: DSC thermal denaturation
T1 sequence (P35557 1-465): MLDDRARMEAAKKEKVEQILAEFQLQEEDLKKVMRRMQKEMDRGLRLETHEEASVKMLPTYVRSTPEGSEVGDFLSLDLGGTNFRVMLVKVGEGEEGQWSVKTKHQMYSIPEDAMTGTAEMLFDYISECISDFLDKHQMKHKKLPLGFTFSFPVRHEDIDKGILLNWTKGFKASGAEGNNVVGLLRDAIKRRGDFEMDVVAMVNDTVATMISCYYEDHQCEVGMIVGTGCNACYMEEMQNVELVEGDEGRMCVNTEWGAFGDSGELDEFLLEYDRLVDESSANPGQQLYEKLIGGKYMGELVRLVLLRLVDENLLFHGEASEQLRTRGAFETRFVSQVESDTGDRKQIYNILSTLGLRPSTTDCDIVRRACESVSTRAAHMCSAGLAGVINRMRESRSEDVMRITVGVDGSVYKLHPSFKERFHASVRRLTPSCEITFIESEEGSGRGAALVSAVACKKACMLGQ
How it was run: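 Wild-type recombinant human GK was run by DSC at 0.3 mg/ml (6 µM) in 5 mM phosphate, 100 mM KCl, pH 7.3, in buffer or 20% glycerol, with glucose up to 300 mM. The scan was 0.25 degree/min against a protein-free reference. Tm was plotted against glucose and fit to a hyperbola for EC50. Unfolding rate constant used k=vCp/(Qt−Q) to derive activation energy.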

[2] = molecular target: T1, GK-WT; assay: Urea unfolding/refolding of GK by tryptophan fluorescence
How it was run: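 GK-WT unfolding was followed by urea titration in 20 mM PO4, 50 mM KCl, 1 mM EDTA, 1 mM DTT, pH 7.3, 20 °C, ± 20% glycerol, ± 300 mM glucose. I320/I360 was read at 295 nm excitation, and ΔGu(H2O) came from a two-state fit. Reversibility was tested after 30 min in 4 or 8 M urea, then dialysis, by restoration of the spectrum and glucose response.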

[3] = molecular target: T1, GK-WT; assay: NADP+-coupled spectrophotometric kinetic assay; format: biochemical
[4] = molecular target: T1, GK-WT; assay: Temperature dependent tryptophan fluorescence; settings: glycerol present, absence of glucose
How it was run: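 Tryptophan emission spectra of about 3 µM GK in 5 mM K-phosphate, pH 7.3, 100 mM KCl were recorded from 10 to 65 °C in a thermostatted, thermocouple-monitored cell. […] Line 7 also used ± 20% glycerol. Denaturation was followed as the I320/I360 ratio and its temperature derivative.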

[5] = molecular target: T1, GK-WT; settings: read-out: ATP KM, no GKA, no glycerol, ref [19]; cited from earlier work
[6] = molecular target: T2, GK-W167 (W99R/W257F) (Homo sapiens, UniProt P35557, W257F/W99R); settings: read-out: ATP KM; W-167; no GKA; no glycerol; ref [19]; cited from earlier work
T2 sequence (P35557 1-465 W99R/W257F): T1 sequence (P35557 1-465) with W99R, W257F

[7] = molecular target: T3, GK- W257 (W99R/W167F) (Homo sapiens, UniProt P35557, W167F/W99R); assay: NADP+-coupled spectrophotometric kinetic assay; format: biochemical; settings: read-out: ATP KM; W-257; no GKA; 30% glycerol
T3 sequence (P35557 1-465 W99R/W167F): T1 sequence (P35557 1-465) with W99R, W167F

[8] = molecular target: T4, GK-W99 (W167F/W257F) (Homo sapiens, UniProt P35557, W167F/W257F); assay: NADP+-coupled spectrophotometric kinetic assay; format: biochemical; settings: read-out: ATP KM; W-99; no GKA; 30% glycerol
T4 sequence (P35557 1-465 W167F/W257F): T1 sequence (P35557 1-465) with W167F, W257F
How it was run: (§1)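 Recombinant human β-cell glucokinase single-Trp variant, expressed in E. coli as a GST fusion and sequence-verified. Catalytic parameters came from an NADP+-coupled spectrophotometric assay run with or without 30% glycerol. Hill coefficient and glucose S0.5 were obtained by fitting v/Vmax = [glucose]^H/(K′+[glucose]^H), with […].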

[9] = molecular target: T3, GK- W257 (W99R/W167F); settings: read-out: ATP KM; W-257; no GKA; no glycerol; ref [19]; cited from earlier work
[10] = molecular target: T2, GK-W167 (W99R/W257F); assay: NADP+-coupled spectrophotometric kinetic assay; format: biochemical; settings: read-out: ATP KM; W-167; no GKA; 30% glycerol
How it was run: as §1

[11] = molecular target: T4, GK-W99 (W167F/W257F); settings: read-out: ATP KM; W-99; no GKA; no glycerol; ref [19]; cited from earlier work

In the case of OCC(O)CO [glycerol], the ΔH thermal denaturation ([1]; GK-WT in 20% glycerol, no D-glucose) is reported as 126 kcal/mol, the Tm ([1]; GK-WT in 20% glycerol, no D-glucose, DSC) is reported as 51.3 °C and the Ea thermal denaturation ([1]; GK-WT, 20% glycerol, 0 mM D-glucose) is reported as 131.5 kcal/mol. For the same compound, the “ΔGu(H2O) of urea denaturation” value ([2]; GK-WT in 20% glycerol, 20°C, pH 7.3) was 1.84 kcal/mol, the “Q10 of the GK reaction” value ([3]; presence of glycerol) was 1.47 and the TmF [4] was 48 °C.
For Nc1ncnc2c1ncn2[C@@H]1O[C@H](COP(=O)(O)OP(=O)(O)OP(=O)(O)O)[C@@H](O)[C@H]1O [ATP], the Km [5] is given as 460 µM, the Km [6] is given as 780 µM and the Km [7] is given as 710 µM. The Km [8] was 710 µM, the Km ([3]; read-out: ATP KM, GK-WT, no GKA, 30% glycerol) was 230 µM and the Km [9] was 3350 µM. The Km [10] was 300 µM and the Km [11] was 1630 µM.
For NC(N)=O [urea], the “reversibility of GK unfolding” value ([2]; 4 or 8 M urea, TF studies, urea removed by dialysis) was “fully reversible”.
